Results published in ChEMBL document CHEMBL1914406, “Inhibitory effect of novel 5-O-acyl juglones on mammalian DNA polymerase activity, cancer cell growth and inflammatory response” (Bioorg Med Chem, 2011).
Active and inactive are the calls of the source. The calls are words filed in the database; no cut-off is given here.

Tests used:
[1] = system: HCT-116; assay: Cytotoxicity against human HCT116 cells by WST-1 assay; type: functional, cell-based
In short: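 HCT116 colon carcinoma cells (ATCC) grown in McCoy's 5A with 10% FBS, penicillin and streptomycin, 37 °C, 5% CO2. Plated at 1 × 10⁴ cells/well together with compound, which was diluted from a 10 mM DMSO stock into medium (final 0.5% DMSO). Incubated 24 h. Viability read by WST-1, expressed relative to untreated cells.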

[2] = system: HCT-116; assay: Cytotoxicity against human HCT116 cells by WST-1 assay relative to etoposide; type: functional, cell-based

CCCCCCCC/C=C\CCCCCCCC(=O)Oc1cccc2c1C(=O)C=CC2=O
Activity [1]: Active
Activity [2]: Active
